Assay results as given in ChEMBL document CHEMBL1629528 (J Med Chem, 2010).
Activity calls are given as the source filed them. The rule behind the calls is not given here.

Columns and labels:
[1] = target: T1, 5-hydroxytryptamine receptor 1A (Homo sapiens) (UniProt P08908); assay: Intrinsic activity at human recombinant 5-HT1A receptor expressed in HEK293 cells by [S35]GTPgammaS binding assay relative to 5-HT; assay type: functional, cell-based
T1 sequence (whole entry): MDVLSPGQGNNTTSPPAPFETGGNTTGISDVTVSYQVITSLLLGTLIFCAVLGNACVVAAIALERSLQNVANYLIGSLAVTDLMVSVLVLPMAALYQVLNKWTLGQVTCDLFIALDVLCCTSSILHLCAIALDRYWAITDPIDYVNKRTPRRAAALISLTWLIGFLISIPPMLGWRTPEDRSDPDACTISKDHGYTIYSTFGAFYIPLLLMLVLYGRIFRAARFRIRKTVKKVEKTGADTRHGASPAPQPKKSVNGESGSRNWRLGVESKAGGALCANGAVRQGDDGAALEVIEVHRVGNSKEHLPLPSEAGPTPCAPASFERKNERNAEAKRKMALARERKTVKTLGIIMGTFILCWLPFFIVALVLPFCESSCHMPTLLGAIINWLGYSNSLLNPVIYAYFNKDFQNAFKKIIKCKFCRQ
In short: (§1)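 [35S]-GTPγS binding in membranes from 10^6 cells (HEK293 for 5-HT1A; CHO for 5-HT1B, 5-HT1D), preincubated 30 min at 30 °C with compound in 20 mM HEPES pH 7.4, 3 mM MgCl2, 100 mM NaCl, 10 μM GDP, 0.2 mM ascorbate. 100 pM [35S]-GTPγS added, 30 min more at 30 °C; nonspecific with 20 μM GTPγS; filtration and scintillation counting.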

Rattus norvegicus = assay: Inhibition of 8-OH-DPAT-induced hyperlocomotory activity in Sprague-Dawley rat administered orally 60 mins before 8-OH-DPATchallenge; assay type: functional; details: for ED50: po
In short: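 Male Sprague-Dawley rats (250–350 g) dosed orally (5 mL/kg) at 0.03, 0.1 or 0.3 mg/kg or vehicle, 60 min before sc 8-OH-DPAT 0.2 mg/kg (2 mL/kg). Total distance travelled recorded by infrared sensors over 30 min immediately after; 8–9 rats per group.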

[2] = target: T2, 5-hydroxytryptamine receptor 1B (Homo sapiens, UniProt P28222); assay: Intrinsic activity at human recombinant 5-HT1B receptor expressed in CHO cells by [S35]GTPgammaS binding assay relative to 5-HT; assay type: functional, cell-based; in short: as §1
T2 sequence (P28222 whole entry): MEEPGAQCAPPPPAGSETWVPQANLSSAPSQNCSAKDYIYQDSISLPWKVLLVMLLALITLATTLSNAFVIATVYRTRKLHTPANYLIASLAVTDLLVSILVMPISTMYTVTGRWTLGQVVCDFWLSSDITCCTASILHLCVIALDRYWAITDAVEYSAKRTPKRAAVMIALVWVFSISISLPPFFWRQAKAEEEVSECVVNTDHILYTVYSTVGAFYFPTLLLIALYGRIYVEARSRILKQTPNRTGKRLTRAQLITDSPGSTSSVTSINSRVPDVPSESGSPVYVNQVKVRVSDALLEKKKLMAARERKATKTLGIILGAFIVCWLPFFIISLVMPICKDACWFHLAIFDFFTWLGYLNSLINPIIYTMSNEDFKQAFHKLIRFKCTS

[3] = target: T3, 5-hydroxytryptamine receptor 1D (Homo sapiens, UniProt P28221); assay: Intrinsic activity at human recombinant 5-HT1D receptor expressed in CHO cells by [S35]GTPgammaS binding assay relative to 5-HT; assay type: functional, cell-based; in short: as §1
T3 sequence (P28221 whole entry): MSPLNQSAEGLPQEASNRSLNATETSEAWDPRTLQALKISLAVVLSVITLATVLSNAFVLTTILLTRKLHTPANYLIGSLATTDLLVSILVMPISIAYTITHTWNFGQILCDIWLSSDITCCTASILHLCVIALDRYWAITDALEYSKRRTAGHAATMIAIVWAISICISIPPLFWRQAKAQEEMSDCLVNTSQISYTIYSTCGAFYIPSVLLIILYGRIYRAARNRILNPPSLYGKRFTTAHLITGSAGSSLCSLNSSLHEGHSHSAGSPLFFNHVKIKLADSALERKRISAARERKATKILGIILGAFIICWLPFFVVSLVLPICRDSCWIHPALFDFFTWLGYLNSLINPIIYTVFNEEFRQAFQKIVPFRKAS

[4] = target: T3, 5-hydroxytryptamine receptor 1D; assay: Inverse agonist activity at human recombinant 5-HT1D receptor expressed in CHO cells by [S35]GTPgammaS binding assay; assay type: functional, cell-based; in short: as §1
[5] = target: 5-hydroxytryptamine receptor 2B (Homo sapiens, UniProt P41595); assay: Binding affinity to human recombinant 5-HT2B receptor by radioligand displacement assay
Chain of 5-hydroxytryptamine receptor 2B (P41595 whole entry): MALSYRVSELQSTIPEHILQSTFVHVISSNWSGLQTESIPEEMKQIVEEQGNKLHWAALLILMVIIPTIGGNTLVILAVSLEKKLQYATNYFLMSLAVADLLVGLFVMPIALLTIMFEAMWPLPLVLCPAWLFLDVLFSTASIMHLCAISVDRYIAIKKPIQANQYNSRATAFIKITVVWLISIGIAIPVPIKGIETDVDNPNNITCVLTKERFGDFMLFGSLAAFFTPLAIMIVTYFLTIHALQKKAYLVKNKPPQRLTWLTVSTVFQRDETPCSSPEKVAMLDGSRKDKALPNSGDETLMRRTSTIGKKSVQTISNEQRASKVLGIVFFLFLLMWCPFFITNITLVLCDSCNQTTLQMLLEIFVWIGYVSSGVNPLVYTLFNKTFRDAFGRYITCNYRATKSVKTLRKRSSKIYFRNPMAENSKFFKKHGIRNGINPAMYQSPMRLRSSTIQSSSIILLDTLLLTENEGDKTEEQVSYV

D(2) dopamine receptor = D(2) dopamine receptor (Homo sapiens, UniProt P14416); assay: Binding affinity to human recombinant dopamine D2 receptor by radioligand displacement assay
Chain of D(2) dopamine receptor (P14416 whole entry): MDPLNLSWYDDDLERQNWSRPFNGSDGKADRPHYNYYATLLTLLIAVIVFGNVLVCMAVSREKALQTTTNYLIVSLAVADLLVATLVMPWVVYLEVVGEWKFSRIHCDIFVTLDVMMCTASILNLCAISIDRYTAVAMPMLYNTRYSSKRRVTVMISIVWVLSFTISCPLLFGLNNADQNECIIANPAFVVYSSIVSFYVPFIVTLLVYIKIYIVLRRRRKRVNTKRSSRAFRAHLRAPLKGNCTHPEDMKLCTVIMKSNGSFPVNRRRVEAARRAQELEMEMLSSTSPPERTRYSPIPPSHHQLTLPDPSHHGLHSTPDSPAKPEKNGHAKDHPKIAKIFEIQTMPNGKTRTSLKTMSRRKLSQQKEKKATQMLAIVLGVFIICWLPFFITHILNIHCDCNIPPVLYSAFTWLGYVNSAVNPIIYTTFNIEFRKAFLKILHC

[6] = target: 5-hydroxytryptamine receptor 6 (Homo sapiens, UniProt P50406); assay: Binding affinity to human recombinant 5-HT6 receptor by radioligand displacement assay
Chain of 5-hydroxytryptamine receptor 6 (P50406 whole entry): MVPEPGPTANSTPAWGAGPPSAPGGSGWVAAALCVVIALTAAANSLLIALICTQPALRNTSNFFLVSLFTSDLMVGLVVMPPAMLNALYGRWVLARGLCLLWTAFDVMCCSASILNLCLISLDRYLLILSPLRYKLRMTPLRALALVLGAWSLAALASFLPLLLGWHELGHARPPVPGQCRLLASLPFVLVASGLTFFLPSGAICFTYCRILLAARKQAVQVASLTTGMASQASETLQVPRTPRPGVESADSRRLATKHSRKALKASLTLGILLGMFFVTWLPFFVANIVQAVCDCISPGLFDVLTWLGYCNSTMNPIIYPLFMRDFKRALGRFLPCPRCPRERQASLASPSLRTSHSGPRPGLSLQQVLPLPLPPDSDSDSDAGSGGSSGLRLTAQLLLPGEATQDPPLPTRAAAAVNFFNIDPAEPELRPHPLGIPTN

[7] = target: T4, 5-hydroxytryptamine receptor 1A (Homo sapiens, UniProt P08908); assay: Displacement of [3H]WAY100635 from human recombinant 5-HT1A receptor expressed in CHO cells; assay type: cell-based
T4 sequence (P08908 whole entry): T1 sequence (whole entry)

[8] = target: 5-hydroxytryptamine receptor 7 (Homo sapiens, UniProt P34969); assay: Binding affinity to human recombinant 5-HT7 receptor by radioligand displacement assay
[9] = target: Voltage-gated inwardly rectifying potassium channel KCNH2 (Homo sapiens, UniProt Q12809); assay: Displacement of [3H]dofetilide from human ERG by SPA
Chain of Voltage-gated inwardly rectifying potassium channel KCNH2 (Q12809 whole entry): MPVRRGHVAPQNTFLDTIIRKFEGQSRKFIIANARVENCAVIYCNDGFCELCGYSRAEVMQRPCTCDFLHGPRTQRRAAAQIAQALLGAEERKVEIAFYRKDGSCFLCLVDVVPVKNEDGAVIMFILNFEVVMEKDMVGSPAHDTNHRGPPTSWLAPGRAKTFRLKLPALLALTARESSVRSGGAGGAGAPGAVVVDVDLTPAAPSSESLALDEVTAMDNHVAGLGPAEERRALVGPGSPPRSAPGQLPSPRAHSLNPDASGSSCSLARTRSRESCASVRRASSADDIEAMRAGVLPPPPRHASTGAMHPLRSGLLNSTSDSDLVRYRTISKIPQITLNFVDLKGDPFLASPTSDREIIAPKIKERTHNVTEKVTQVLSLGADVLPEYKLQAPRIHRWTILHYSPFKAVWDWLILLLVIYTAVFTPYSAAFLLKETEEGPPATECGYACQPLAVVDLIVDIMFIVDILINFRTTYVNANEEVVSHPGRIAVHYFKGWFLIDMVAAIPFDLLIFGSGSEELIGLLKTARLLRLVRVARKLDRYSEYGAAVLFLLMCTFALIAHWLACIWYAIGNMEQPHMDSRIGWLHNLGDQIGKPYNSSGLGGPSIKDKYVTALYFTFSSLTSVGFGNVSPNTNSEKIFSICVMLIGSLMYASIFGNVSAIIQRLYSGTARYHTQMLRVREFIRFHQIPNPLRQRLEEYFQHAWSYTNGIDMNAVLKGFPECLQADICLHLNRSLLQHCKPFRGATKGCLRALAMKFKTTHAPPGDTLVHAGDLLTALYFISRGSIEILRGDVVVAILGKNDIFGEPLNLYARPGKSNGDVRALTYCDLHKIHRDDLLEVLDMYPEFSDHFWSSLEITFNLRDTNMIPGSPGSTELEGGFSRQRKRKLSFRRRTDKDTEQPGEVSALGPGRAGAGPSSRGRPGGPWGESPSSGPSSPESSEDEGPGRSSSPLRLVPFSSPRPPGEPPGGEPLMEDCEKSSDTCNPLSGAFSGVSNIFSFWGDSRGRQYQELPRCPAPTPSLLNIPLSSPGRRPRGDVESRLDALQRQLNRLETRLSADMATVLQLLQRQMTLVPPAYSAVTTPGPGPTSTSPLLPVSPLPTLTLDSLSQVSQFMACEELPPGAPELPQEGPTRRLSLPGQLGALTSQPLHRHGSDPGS

[10] = target: T5, 5-hydroxytryptamine receptor 2C (Homo sapiens, UniProt P28335); assay: Binding affinity to human recombinant 5-HT2C receptor by radioligand displacement assay
T5 sequence (P28335 whole entry): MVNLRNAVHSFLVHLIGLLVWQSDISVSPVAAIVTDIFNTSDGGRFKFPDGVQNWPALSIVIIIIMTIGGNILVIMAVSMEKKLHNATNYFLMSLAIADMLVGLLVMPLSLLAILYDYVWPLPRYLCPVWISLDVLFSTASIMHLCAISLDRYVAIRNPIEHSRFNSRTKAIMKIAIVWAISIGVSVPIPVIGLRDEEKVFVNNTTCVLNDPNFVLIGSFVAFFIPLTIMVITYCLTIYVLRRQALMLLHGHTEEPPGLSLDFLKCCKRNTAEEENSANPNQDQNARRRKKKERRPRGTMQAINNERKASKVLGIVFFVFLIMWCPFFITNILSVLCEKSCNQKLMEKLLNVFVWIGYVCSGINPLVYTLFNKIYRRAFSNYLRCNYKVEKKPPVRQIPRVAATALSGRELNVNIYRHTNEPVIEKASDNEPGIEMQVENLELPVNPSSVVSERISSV

D(3) dopamine receptor = D(3) dopamine receptor (Homo sapiens, UniProt P35462); assay: Binding affinity to human recombinant dopamine D3 receptor by radioligand displacement assay
Chain of D(3) dopamine receptor (P35462 whole entry): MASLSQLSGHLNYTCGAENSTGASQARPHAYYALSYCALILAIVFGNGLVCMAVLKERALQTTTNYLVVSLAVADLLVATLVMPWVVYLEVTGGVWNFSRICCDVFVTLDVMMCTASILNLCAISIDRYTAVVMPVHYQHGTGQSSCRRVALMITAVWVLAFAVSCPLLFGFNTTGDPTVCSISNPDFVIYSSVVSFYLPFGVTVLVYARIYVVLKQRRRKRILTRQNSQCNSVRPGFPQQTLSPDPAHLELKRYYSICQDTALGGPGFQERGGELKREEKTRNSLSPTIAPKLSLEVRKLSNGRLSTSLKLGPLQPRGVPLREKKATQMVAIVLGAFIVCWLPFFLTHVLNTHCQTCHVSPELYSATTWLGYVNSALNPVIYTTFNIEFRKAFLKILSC

[11] = target: T3, 5-hydroxytryptamine receptor 1D; assay: Displacement of [3H]5-HT from human recombinant 5-HT1D receptor expressed in CHO cells; assay type: cell-based
[12] = target: 5-hydroxytryptamine receptor 2A (Homo sapiens, UniProt P28223); assay: Binding affinity to human recombinant 5-HT2A receptor by radioligand displacement assay
[13] = target: T2, 5-hydroxytryptamine receptor 1B; assay: Displacement of [3H]5-HT from human recombinant 5-HT1B receptor expressed in CHO cells; assay type: cell-based
[14] = target: Sodium-dependent serotonin transporter (Rattus norvegicus, UniProt P31652); assay: Inhibition of [3H]5-HT uptake at SERT in rat cortical synaptosomes; assay type: subcellular, Brain
Chain of Sodium-dependent serotonin transporter (P31652 whole entry): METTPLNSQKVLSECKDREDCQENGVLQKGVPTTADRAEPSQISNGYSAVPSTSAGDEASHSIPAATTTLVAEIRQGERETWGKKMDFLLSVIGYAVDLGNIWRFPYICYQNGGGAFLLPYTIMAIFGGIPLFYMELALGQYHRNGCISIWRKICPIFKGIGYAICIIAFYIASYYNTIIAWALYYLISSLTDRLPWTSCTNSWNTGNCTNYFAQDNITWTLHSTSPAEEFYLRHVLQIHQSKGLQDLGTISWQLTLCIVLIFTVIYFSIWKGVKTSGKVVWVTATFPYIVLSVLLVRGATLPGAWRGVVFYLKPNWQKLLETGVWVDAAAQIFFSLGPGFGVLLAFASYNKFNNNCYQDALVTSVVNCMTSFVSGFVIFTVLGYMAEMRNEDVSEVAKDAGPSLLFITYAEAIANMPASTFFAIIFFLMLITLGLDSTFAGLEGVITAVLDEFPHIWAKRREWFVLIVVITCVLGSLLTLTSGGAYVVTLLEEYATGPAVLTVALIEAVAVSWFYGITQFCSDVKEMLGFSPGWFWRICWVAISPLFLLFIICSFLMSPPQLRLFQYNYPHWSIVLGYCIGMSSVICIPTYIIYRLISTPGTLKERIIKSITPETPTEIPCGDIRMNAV

[15] = Solubility of the compound in simulated gastric fluid at pH 1.2 at 25 degC; assay type: physicochemical
[16] = Solubility of the compound in fed state simulated intestinal fluid at pH 5.5 at 25 degC; assay type: physicochemical
In short: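 Solubility determined at 25 °C in fed state simulated intestinal fluid at pH 5.5.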

[17] = Cmax in Sprague-Dawley rat at 1 mg/kg, po after 24 hrs; assay type: ADME, organism-based; design: dose 1 mg/kg, route oral; details: in vivo
In short: (§2)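 Male Sprague-Dawley rats dosed po at 1 mg/kg (10 mL/kg, 1% DMSO in aqueous 0.5% methocel), n=3, as a cassette with other compounds; blood sampled at intervals up to 24 h and analysed by protein precipitation then LC-MS/MS.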

[18] = Half life in Sprague-Dawley rat at 0.5 mg/kg, iv after 24 hrs; assay type: ADME, organism-based; design: dose 0.5 mg/kg, route intravenous; details: in vivo
In short: (§3)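 Male Sprague-Dawley rats given 0.5 mg/kg iv (2 mL/kg, 2.5% DMSO in glucosate solution), n=3, cassette dosing; blood collected at intervals up to 24 h, protein precipitation and LC-MS/MS quantification.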

[19] = Solubility of the compound in water; assay type: physicochemical
In short: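 Measured on the dihydrochloride salt form, dissolved in water.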

[20] = Oral bioavailability in Sprague-Dawley rat at 1 mg/kg, po after 24 hrs; assay type: ADME, organism-based; details: in vivo; in short: as §2
[21] = Clearance in Sprague-Dawley rat at 0.5 mg/kg, iv after 24 hrs; assay type: ADME, organism-based; design: dose 0.5 mg/kg, route intravenous; details: in vivo; in short: as §3
[22] = Ratio of drug level in brain to blood in Sprague-Dawley rat after 1 hr; assay type: ADME, tissue-based; details: read-out: BBR
In short: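 Male Sprague-Dawley rats dosed iv at 0.5 mg/kg (2.5% DMSO in glucosate), n=3, as a cassette. At 1 h, CO2 anaesthesia, blood taken by heart puncture and brain removed. Both matrices analysed by protein precipitation and LC-MS/MS.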

[23] = AUC (0 to infinity) in Sprague-Dawley rat at 1 mg/kg, po after 24 hrs; assay type: ADME, organism-based; design: time infinity, dose 1 mg/kg, route oral; details: plasma; in short: as §2
Cytochrome P450 2D6 = Cytochrome P450 2D6 (Homo sapiens, UniProt P10635); assay: Inhibition of human recombinant CYP2D6
[24] = Plasma protein binding in dog at 1 ug/mL by equilibrium dialysis method
[25] = target: Alpha-1A adrenergic receptor (Rattus norvegicus, UniProt P43140); assay: Inhibition of rat adrenergic alpha1A receptor
[26] = Protein binding in rat plasma at 1 ug/mL by equilibrium dialysis method
[27] = target: Alpha-1B adrenergic receptor (Rattus norvegicus, UniProt P15823); assay: Inhibition of rat adrenergic Alpha-1B receptor
Cytochrome P450 1A2 = Cytochrome P450 1A2 (Homo sapiens, UniProt P05177); assay: Inhibition of human recombinant CYP1A2
Cytochrome P450 3A4 [28] = target: T6, Cytochrome P450 3A4 (Homo sapiens, UniProt P08684); assay: Inhibition of CYP3A4 in human liver microsomes using midazolam as probe
T6 sequence (P08684 whole entry): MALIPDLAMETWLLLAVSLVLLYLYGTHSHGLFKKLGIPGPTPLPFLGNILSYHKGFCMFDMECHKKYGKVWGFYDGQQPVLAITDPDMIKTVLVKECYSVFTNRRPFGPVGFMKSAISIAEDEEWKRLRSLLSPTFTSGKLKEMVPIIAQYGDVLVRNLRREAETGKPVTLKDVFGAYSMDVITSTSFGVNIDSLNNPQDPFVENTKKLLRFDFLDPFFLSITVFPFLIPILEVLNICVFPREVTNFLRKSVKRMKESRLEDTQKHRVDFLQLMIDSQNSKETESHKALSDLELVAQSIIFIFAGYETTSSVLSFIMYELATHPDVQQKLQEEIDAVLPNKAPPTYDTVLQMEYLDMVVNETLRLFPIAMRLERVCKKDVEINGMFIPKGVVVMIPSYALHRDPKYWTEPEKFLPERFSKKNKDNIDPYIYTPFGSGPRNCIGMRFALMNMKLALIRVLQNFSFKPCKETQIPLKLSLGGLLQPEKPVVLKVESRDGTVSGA

[29] = Plasma protein binding in human at 1 ug/mL by equilibrium dialysis method
Cytochrome P450 2C9 = Cytochrome P450 2C9 (Homo sapiens, UniProt P11712); assay: Inhibition of human recombinant CYP2C9
Cytochrome P450 3A4 [30] = target: T6, Cytochrome P450 3A4; assay: Inhibition of CYP3A4 in human liver microsomes using atorvastatin as probe
Cytochrome P450 3A4 [31] = target: T6, Cytochrome P450 3A4; assay: Inhibition of human recombinant CYP3A4
Cytochrome P450 3A4 [32] = target: T6, Cytochrome P450 3A4; assay: Inhibition of CYP3A4 in human liver microsomes using nifedipine as probe
Cytochrome P450 2C19 = Cytochrome P450 2C19 (Homo sapiens, UniProt P33261); assay: Inhibition of human recombinant CYP219

Cc1ccc2c(N3CCN(CCc4cccc(N5CCNC5=O)c4)CC3)cccc2n1
Intrinsic activity [1]: 0 | inhibition (Rattus norvegicus): Dose-dependent effect | Intrinsic activity [2]: 0 | Intrinsic activity [3]: 0

Cc1ccc2c(N3CCN(CCc4cccc(NS(C)(=O)=O)c4)CC3)cccc2n1
Intrinsic activity [1]: 0 | inhibition (Rattus norvegicus): Dose-dependent effect | Activity [4]: Active | Intrinsic activity [2]: 0.1

Cc1ccc2c(N3CCN(CCc4cccc(NC(=O)Nc5ccccc5)c4)CC3)cccc2n1
Ki [5]: > 6310 nM | Ki (D(2) dopamine receptor): 79.4 nM | Ki [6]: 316 nM | Ki [7]: 3.98 nM | Ki [8]: 79.4 nM | Intrinsic activity [1]: 0 | Ki [9]: 316 nM | Ki [10]: > 10000 nM | Ki (D(3) dopamine receptor): 31.6 nM | Ki [11]: 0.316 nM | Ki [12]: > 6310 nM | Ki [13]: 3.16 nM | Intrinsic activity [2]: 0 | Intrinsic activity [3]: 0 | Ki [14]: 2000 nM

Cc1ccc2c(N3CCN(CCc4cccc(NS(C)(=O)=O)c4)CC3)cccc2n1.Cl.Cl
solubility [15]: > 10000 µg/mL | solubility [16]: 600 µg/mL | Cmax [17]: 243 ng/mL | ED50 (Rattus norvegicus): 1 mg/kg | half-life [18]: 3.9 h | solubility [19]: > 10000 µg/mL | bioavailability [20]: 56% | clearance [21]: 7 mL/min/kg | Kp at 1 h [22]: 0.5 | AUC(0-inf) [23]: 1450 ng·h/mL

CC(=O)Nc1cccc(CCN2CCN(c3cccc4nc(C)ccc34)CC2)c1.Cl.Cl
solubility [15]: > 10000 µg/mL | solubility [16]: 5000 µg/mL | Cmax [17]: 98 ng/mL | ED50 (Rattus norvegicus): 0.09 mg/kg | half-life [18]: 4.6 h | solubility [19]: > 10000 µg/mL | bioavailability [20]: 51% | clearance [21]: 10 mL/min/kg | Kp at 1 h [22]: 0.7 | AUC(0-inf) [23]: 893 ng·h/mL

CC(=O)Nc1cccc(CCN2CCN(c3cccc4nc(C)ccc34)CC2)c1
Intrinsic activity [1]: 0 | inhibition (Rattus norvegicus): Dose-dependent effect | Activity [4]: Active | Intrinsic activity [2]: 0

Cc1ccc2c(N3CCN(CCc4cccc(N5CCOC5=O)c4)CC3)cccc2n1
Ki [5]: 1260 nM | Ki (D(2) dopamine receptor): 794 nM | Ki [6]: 3160 nM | Ki [8]: 501 nM | Intrinsic activity [1]: 0 | Activity [4]: Active | Ki [9]: 2000 nM | Ki [10]: > 5010 nM | Ki (D(3) dopamine receptor): 200 nM | Ki [11]: 0.158 nM | Ki [12]: 794 nM | Intrinsic activity [2]: 0 | Ki [14]: 501 nM

Cc1ccc2c(N3CCN(CCc4cccc(N5CCNC5=O)c4)CC3)cccc2n1 [GSK163090]
IC50 (Cytochrome P450 2D6): 86000 nM | fraction unbound at 1 ug/mL [24]: 0.045 | IC50 [25]: 25.1 nM | Ki [6]: > 5010 nM | fraction unbound at 1 ug/mL [26]: 0.041 | IC50 [27]: 25.1 nM | IC50 (Cytochrome P450 1A2): 96000 nM | IC50 (Cytochrome P450 3A4 [28]): 21000 nM | Ki [9]: 12600 nM | fraction unbound at 1 ug/mL [29]: 0.041 | IC50 (Cytochrome P450 2C9): 60000 nM | IC50 (Cytochrome P450 3A4 [30]): 21000 nM | Ki [10]: 1580 nM | IC50 (Cytochrome P450 3A4 [31]): 67000 nM | IC50 (Cytochrome P450 3A4 [32]): 21000 nM | IC50 (Cytochrome P450 2C19): 76000 nM
